The source of these data is ChEMBL document CHEMBL4480426, “Novel multi-target directed ligands based on annelated xanthine scaffold with aromatic substituents acting on adenosine receptor and monoamine oxidase B. Synthesis, in vitro and in silico studies” (Bioorg Med Chem, 2019).

By Ki is commonly meant a measure of affinity in units of concentration, obtained from inhibition or displacement. In general, IC50 refers to the concentration needed to halve the response being measured.

One data set addresses T1, Adenosine receptor A1 (Rattus norvegicus, UniProt P25099).
T1 sequence (P25099 whole entry): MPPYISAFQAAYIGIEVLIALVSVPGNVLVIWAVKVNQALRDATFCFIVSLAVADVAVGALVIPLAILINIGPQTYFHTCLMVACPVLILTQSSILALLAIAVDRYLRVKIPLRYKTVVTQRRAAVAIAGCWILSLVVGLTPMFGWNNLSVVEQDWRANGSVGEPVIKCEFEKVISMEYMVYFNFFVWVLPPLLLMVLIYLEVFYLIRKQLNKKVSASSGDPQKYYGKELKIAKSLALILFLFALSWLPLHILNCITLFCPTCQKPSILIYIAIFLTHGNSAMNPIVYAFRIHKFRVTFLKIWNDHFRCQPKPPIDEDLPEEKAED
Nature of the data set: Displacement of [3H]CCPA from adenosine A1 receptor in rat brain cortical membranes. Type of data set: cell membranes. For orientation: Displacement assays read how much labelled ligand stays bound in the presence of the test substance.

A further data set addresses Adenosine receptor A2a (Homo sapiens, UniProt P29274). Nature of the data set: Displacement of [3H]MSX2 from recombinant human adenosine A2a receptor expressed in HEK293 cells. In kind it is cell-based.
The next data set has as its target T2, Adenosine receptor A2b (Homo sapiens, UniProt P29275).
T2 sequence (P29275 whole entry): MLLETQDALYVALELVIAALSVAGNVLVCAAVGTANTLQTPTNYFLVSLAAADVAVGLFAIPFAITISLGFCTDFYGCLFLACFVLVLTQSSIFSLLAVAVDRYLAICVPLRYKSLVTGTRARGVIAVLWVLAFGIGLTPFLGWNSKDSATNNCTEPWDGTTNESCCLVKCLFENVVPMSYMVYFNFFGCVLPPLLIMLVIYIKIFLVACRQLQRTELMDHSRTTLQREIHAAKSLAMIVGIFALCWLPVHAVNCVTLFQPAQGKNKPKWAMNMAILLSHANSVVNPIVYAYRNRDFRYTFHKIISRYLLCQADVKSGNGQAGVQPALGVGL
Nature of the data set: Displacement of [3H]PSB603 from recombinant human adenosine A2b receptor expressed in HEK293 cells. Type of data set: cell-based.

The target of another data set is T3, Adenosine receptor A3 (Homo sapiens, UniProt P0DMS8).
T3 sequence (P0DMS8 whole entry): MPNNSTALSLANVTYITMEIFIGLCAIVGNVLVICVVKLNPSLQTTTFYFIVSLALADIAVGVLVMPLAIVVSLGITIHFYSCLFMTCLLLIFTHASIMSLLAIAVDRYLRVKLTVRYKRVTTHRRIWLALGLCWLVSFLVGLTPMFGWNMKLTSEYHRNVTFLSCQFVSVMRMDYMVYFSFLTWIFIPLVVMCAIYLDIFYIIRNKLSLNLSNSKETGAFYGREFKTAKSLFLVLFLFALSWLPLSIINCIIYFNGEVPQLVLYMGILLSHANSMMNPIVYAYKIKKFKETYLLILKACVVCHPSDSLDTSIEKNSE
Description: Displacement of [3H]PSB11 from recombinant human adenosine A3 receptor expressed in CHO cells. Type of data set: cell-based.

The target of data set [1] is T4, Amine oxidase [flavin-containing] A (Homo sapiens, UniProt P21397).
T4 sequence (P21397 whole entry): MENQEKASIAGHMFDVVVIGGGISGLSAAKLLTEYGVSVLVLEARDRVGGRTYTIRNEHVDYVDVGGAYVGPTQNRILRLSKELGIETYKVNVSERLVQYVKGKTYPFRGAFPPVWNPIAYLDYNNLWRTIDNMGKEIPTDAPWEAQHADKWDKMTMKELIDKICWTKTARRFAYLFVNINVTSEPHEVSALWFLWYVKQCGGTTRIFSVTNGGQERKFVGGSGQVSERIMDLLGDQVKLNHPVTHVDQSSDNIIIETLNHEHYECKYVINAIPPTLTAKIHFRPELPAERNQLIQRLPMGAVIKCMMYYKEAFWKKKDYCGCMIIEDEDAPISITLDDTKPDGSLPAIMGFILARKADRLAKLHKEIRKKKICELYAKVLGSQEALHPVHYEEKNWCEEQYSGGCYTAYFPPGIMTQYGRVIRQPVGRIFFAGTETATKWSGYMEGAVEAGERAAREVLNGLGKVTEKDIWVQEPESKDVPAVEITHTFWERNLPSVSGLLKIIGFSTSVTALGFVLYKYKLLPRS
Description: Inhibition of recombinant human MAOA expressed in baculovirus infected BTI insect cells using p-tyramine as substrate preincubated for 30 mins followed by substrate addition and measured over 45 mins by horseradish peroxidase-Amplex Red-coupled fluorometric assay. In short, it runs like this: (§1)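 Human recombinant MAO-A or MAO-B enzyme. Activity detected fluorometrically with the Amplex Red monoamine oxidase assay.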

Data set [2] addresses T5, Amine oxidase [flavin-containing] B (Homo sapiens, UniProt P27338).
T5 sequence (P27338 whole entry): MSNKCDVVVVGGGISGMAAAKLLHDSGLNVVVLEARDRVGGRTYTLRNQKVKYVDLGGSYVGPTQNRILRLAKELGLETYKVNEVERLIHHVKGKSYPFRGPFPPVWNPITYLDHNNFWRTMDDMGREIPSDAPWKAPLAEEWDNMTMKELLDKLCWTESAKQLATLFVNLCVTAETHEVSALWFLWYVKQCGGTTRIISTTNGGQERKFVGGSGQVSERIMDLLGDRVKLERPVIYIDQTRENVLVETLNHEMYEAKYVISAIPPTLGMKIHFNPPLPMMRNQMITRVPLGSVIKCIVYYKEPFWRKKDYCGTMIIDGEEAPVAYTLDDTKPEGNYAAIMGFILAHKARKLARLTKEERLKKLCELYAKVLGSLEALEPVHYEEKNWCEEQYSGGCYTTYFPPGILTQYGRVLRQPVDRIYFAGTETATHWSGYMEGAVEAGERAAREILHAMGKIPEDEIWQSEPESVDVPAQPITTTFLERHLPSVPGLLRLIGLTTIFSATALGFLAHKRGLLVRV
Nature of the data set: Inhibition of recombinant human MAOB expressed in baculovirus infected BTI insect cells using p-tyramine as substrate preincubated for 30 mins followed by substrate addition and measured over 45 mins by horseradish peroxidase-Amplex Red-coupled fluorometric assay. In short, it runs like this:
as §1

Data set [3] has as its target T4, Amine oxidase [flavin-containing] A. Nature of the data set: Inhibition of recombinant human MAOA expressed in baculovirus infected BTI insect cells at 1 to 100 uM using p-tyramine as substrate preincubated for 30 mins followed by substrate addition and measured over 45 mins by horseradish peroxidase-Amplex Red-coupled fluorometric assay relative to control. The following applies: 0.75 h. In short, it runs like this: as §1

The subject of the next data set is HepG2. Nature of the data set: Hepatotoxicity against human HepG2 cells assessed as reduction in cell viability at 100 uM measured after 72 hrs by CellTiter96 Aqueous non-radioactive cell proliferation assay. In kind it is toxicity, cell-based. The following applies: hepg2, 72 h. In short, it runs like this:
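HepG2 cells seeded at 1.5×10^4 cells/well in MEM with 4.5 g/L glucose and 10% FBS, grown 24 h at 37 °C, 5% CO2. Compounds diluted in the same medium and applied for 72 h. CellTiter 96 AQueous reagent then added for 2 h, absorbance read at 490 nm. One-way ANOVA with Bonferroni post test.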

Data set [4] in a line: Antioxidant activity assessed as increase in total ferric ion reducing activity at 1000 uM using FeCl3.6H2O and TPTZ incubated for 10 mins under dark condition by FRAP assay relative to control. Type of data set: functional. Details: scale not given: the % may be the effect or the level left. In short, it runs like this: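 FRAP reagent made by mixing 10 parts 300 mM acetate buffer pH 3.6, 1 part 10 mM TPTZ in 40 mM HCl and 1 part 20 mM FeCl3·6H2O. Reagent mixed with compound solution, 10 min at room temperature in the dark. Ferrous-TPTZ complex read at 593 nm. Result is absorbance increase versus solvent sample. FeSO4·7H2O standard curve, 37.5–1200 μM.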

The next data set relates to Brain. Nature of the data set: Antioxidant activity in rat brain homogenate assessed as inhibition of FeCl2/ascorbic acid-induced lipid peroxidation by measuring reduction in TBARS level at 1000 uM preincubated for 5 mins followed by FeCl2/ascorbic acid addition and measured after 30 mins relative to control. Type of data set: functional, tissue-based. The arrangement: scale not given: the % may be the effect or the level left. In short, it runs like this:
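Rat brain homogenate in 0.9% saline, 10 mg tissue/ml, preincubated 5 min at 37 °C with compound or vehicle. Peroxidation started with 0.5 mM FeCl2 plus 2 mM ascorbic acid (added-solution concentrations). After 30 min, stopped with 0.2% BHT. Thiobarbituric acid reagent added, heated 15 min in boiling water, TBARS extracted into n-butanol and read at 532 nm. Carvedilol as reference.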

In data set [5] the target is Adenosine receptor A1 (Rattus norvegicus) (UniProt P25099). Description: Displacement of [3H]CCPA from rat adenosine A1 receptor.

Adenosine receptor A2a, sequence (P29274 whole entry): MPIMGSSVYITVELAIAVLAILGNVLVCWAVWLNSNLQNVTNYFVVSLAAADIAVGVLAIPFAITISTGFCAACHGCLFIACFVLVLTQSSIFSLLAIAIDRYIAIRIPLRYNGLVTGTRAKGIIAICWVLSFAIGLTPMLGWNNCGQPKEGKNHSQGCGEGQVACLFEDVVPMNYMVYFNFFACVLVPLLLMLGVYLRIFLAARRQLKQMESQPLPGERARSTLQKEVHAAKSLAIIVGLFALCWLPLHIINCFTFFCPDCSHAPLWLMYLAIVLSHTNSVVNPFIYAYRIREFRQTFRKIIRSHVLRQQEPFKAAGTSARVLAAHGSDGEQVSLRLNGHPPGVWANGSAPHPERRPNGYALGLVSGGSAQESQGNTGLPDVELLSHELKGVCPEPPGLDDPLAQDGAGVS

As for `Cn1c(=O)c2c(nc3n2CCCN3Cc2ccccc2Br)n(C)c1=O`, the Ki at Adenosine receptor A1 was 2320 nM; on Adenosine receptor A2a it was 1610 nM; on Adenosine receptor A2b, over 1000 nM; on Adenosine receptor A3, over 1000 nM. For the same compound, the IC50 in data set [1] is over 1000 nM; in data set [2], 150 nM. Further, the “inhibition (INH)” value in [3] came to 1%. Moreover, the values for the Activity entry (in the data set with HepG2; in data set [4]; with Brain) were “Toxic”, 3.4% and 29.5%, respectively.

`Cn1c(=O)c2c(nc3n2CCCN3Cc2cccc(Cl)c2)n(C)c1=O` showed a Ki in data set [5] of 802 to 1120 nM.
